Data: ChEMBL document CHEMBL3244241, “Synthesis of cephalotaxine esters and correlation of their structures with antitumor activity” (J Med Chem, 1977)
Active and inactive are the calls of the source. The rule behind the calls is not given here.

Key:
P388 [1] = test: Antitumor activity against mouse P388 cells allografted in DBA/2 mouse assessed as disease cure at 365 mg/kg/day, ip for 9 days compound administered through water+alcohol vehicle measured after 30 days; type: functional, organism-based
How it was run: (§1)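 P388 lymphocytic leukemia in DBA/2 mice; one intraperitoneal injection per day for 9 days. […] Injection vehicles were water + alcohol, saline + Tween 80, or aqueous 0.5% citric acid. Some tests were duplicated, and 30-day cures were recorded.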

L1210 = test: Antitumor activity against mouse L1210 cells allografted in DBA/2 mouse at 25 to 200 mg/kg; type: functional, organism-based
P388 [2] = test: Antitumor activity against mouse P388 cells allografted in DBA/2 mouse assessed as host survival at 240 mg/kg/day, ip for 9 days compound administered through water+alcohol vehicle relative to control; type: functional; conditions: route intraperitoneal
How it was run: (§2)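 P388 lymphocytic leukemia in DBA/2 mice. Dosing was one intraperitoneal injection per day for 9 days in the vehicle stated. […] Duplicate tests were run for some doses.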

Mus musculus [3] = test: Toxicity in DBA/2 mouse allografted with mouse P388 cells assessed as change in body weight at 80 mg/kg/day, ip for 9 days compound administered through water+alcohol vehicle; type: organism-based; design: route intraperitoneal; conditions: in vivo, 216 h
How it was run: (§3)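 DBA/2 mice bearing P388 lymphocytic leukemia received one intraperitoneal injection per day for 9 days, given in the vehicle named for each test (water/alcohol-based, saline or saline + Tween 80). Toxicity was noted during dosing alongside survival scoring (T/C, treated versus control mean survival time).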

Mus musculus [4] = test: Toxicity in DBA/2 mouse allografted with mouse P388 cells assessed as change in body weight at 40 mg/kg/day, ip for 9 days compound administered through water+alcohol vehicle; type: organism-based; design: route intraperitoneal; conditions: in vivo, 216 h; how it was run: as §3
Mus musculus [5] = test: Toxicity in DBA/2 mouse allografted with mouse P388 cells assessed as change in body weight at 240 mg/kg/day, ip for 9 days compound administered through water+alcohol vehicle; type: organism-based; design: route intraperitoneal; conditions: in vivo, 216 h; how it was run: as §3
Mus musculus [6] = test: Toxicity in DBA/2 mouse allografted with mouse P388 cells at 400 mg/kg/day, ip for 9 days; type: organism-based; design: route intraperitoneal; conditions: in vivo, 216 h; how it was run: as §3
Mus musculus [7] = test: Toxicity in DBA/2 mouse allografted with mouse P388 cells assessed as change in body weight at 160 mg/kg/day, ip for 9 days compound administered through water+alcohol vehicle; type: organism-based; design: route intraperitoneal; conditions: in vivo, 216 h; how it was run: as §3
P388 [8] = test: Antitumor activity against mouse P388 cells allografted in DBA/2 mouse assessed as host survival at 40 mg/kg/day, ip for 9 days compound administered through water+alcohol vehicle relative to control; type: functional; conditions: route intraperitoneal; how it was run: as §2
P388 [9] = test: Antitumor activity against mouse P388 cells allografted in DBA/2 mouse assessed as host survival at 160 mg/kg/day, ip for 9 days compound administered through water+alcohol vehicle relative to control; type: functional; conditions: route intraperitoneal; how it was run: as §2
Mus musculus [10] = test: Toxicity in DBA/2 mouse allografted with mouse P388 cells assessed as change in body weight at 365 mg/kg/day, ip for 9 days compound administered through water+alcohol vehicle; type: organism-based; design: route intraperitoneal; conditions: in vivo, 216 h; how it was run: as §3
P388 [11] = test: Antitumor activity against mouse P388 cells allografted in DBA/2 mouse assessed as host survival at 365 mg/kg/day, ip for 9 days compound administered through water+alcohol vehicle relative to control; type: functional; conditions: route intraperitoneal; how it was run: as §2
P388 [12] = test: Antitumor activity against mouse P388 cells allografted in DBA/2 mouse assessed as host survival at 80 mg/kg/day, ip for 9 days compound administered through water+alcohol vehicle relative to control; type: functional; conditions: route intraperitoneal; how it was run: as §2
P388 [13] = test: Antitumor activity against mouse P388 cells allografted in DBA/2 mouse assessed as host survival at 20 mg/kg/day, ip for 9 days compound administered through 0.5% citric acid vehicle; type: functional, organism-based; how it was run: as §1
P388 [14] = test: Antitumor activity against mouse P388 cells allografted in DBA/2 mouse assessed as host survival at 20 mg/kg/day, ip for 9 days compound administered through saline+Tween 80 vehicle relative to control; type: functional; conditions: route intraperitoneal; how it was run: as §2
Mus musculus [15] = test: Toxicity in DBA/2 mouse allografted with mouse P388 cells assessed as change in body weight at 20 mg/kg/day, ip for 9 days compound administered through water+alcohol vehicle; type: organism-based; design: route intraperitoneal; conditions: in vivo, 216 h; how it was run: as §3
P388 [16] = test: Antitumor activity against mouse P388 cells allografted in DBA/2 mouse assessed as host survival at 13 mg/kg/day, ip for 9 days compound administered through water+alcohol vehicle relative to control; type: functional; conditions: route intraperitoneal; how it was run: as §2
Mus musculus [17] = test: Toxicity in DBA/2 mouse allografted with mouse P388 cells assessed as change in body weight at 20 mg/kg/day, ip for 9 days compound administered through saline+Tween 80 vehicle; type: organism-based; design: route intraperitoneal; conditions: in vivo, 216 h; how it was run: as §3
P388 [18] = test: Antitumor activity against mouse P388 cells allografted in DBA/2 mouse assessed as host survival at 20 mg/kg/day, ip for 9 days compound administered through water+alcohol vehicle relative to control; type: functional; conditions: route intraperitoneal; how it was run: as §2
Mus musculus [19] = test: Toxicity in DBA/2 mouse allografted with mouse P388 cells assessed as change in body weight at 13 mg/kg/day, ip for 9 days compound administered through water+alcohol vehicle; type: organism-based; design: route intraperitoneal; conditions: in vivo, 216 h; how it was run: as §3
Mus musculus [20] = test: Toxicity in DBA/2 mouse allografted with mouse P388 cells assessed as change in body weight at 320 mg/kg/day, ip for 9 days compound administered through water+alcohol vehicle; type: organism-based; design: route intraperitoneal; conditions: in vivo, 216 h; how it was run: as §3
Mus musculus [21] = test: Toxicity in DBA/2 mouse allografted with mouse P388 cells assessed as change in body weight at 8.8 mg/kg/day, ip for 9 days compound administered through water+alcohol vehicle; type: organism-based; design: route intraperitoneal; conditions: in vivo, 216 h; how it was run: as §3
P388 [22] = test: Antitumor activity against mouse P388 cells allografted in DBA/2 mouse assessed as host survival at 8.8 mg/kg/day, ip for 9 days compound administered through water+alcohol vehicle relative to control; type: functional; conditions: route intraperitoneal; how it was run: as §2
P388 [23] = test: Antitumor activity against mouse P388 cells allografted in DBA/2 mouse assessed as host survival at 320 mg/kg/day, ip for 9 days compound administered through water+alcohol vehicle relative to control; type: functional; conditions: route intraperitoneal; how it was run: as §2
P388 [24] = test: Antitumor activity against mouse P388 cells allografted in DBA/2 mouse assessed as host survival at 9 mg/kg/day, ip for 9 days compound administered through water+alcohol vehicle relative to control; type: functional; conditions: route intraperitoneal; how it was run: as §2
Mus musculus [25] = test: Toxicity in DBA/2 mouse allografted with mouse P388 cells assessed as change in body weight at 4 mg/kg/day, ip for 9 days compound administered through saline vehicle; type: organism-based; design: route intraperitoneal; conditions: in vivo, 216 h
P388 [26] = test: Antitumor activity against mouse P388 cells allografted in DBA/2 mouse assessed as host survival at 4 mg/kg/day, ip for 9 days compound administered through saline vehicle relative to control; type: functional; conditions: route intraperitoneal; how it was run: as §2
Mus musculus [27] = test: Toxicity in DBA/2 mouse allografted with mouse P388 cells assessed as change in body weight at 9 mg/kg/day, ip for 9 days compound administered through water+alcohol vehicle; type: organism-based; design: route intraperitoneal; conditions: in vivo, 216 h
P388 [28] = test: Antitumor activity against mouse P388 cells allografted in ip dosed DBA/2 mouse administered for 9 days; type: functional, organism-based; how it was run: as §1

C=C(CC(=O)OC)C(=O)O[C@@H]1C(OC)=C[C@]23CCCN2CCc2cc4c(cc2[C@H]13)OCO4 [listing 1 of 2 here]
Activity (P388 [1]): Active | Activity (L1210): inactive

C=C(CC(=O)OC)C(=O)O[C@@H]1C(OC)=C[C@]23CCCN2CCc2cc4c(cc2[C@H]13)OCO4 [listing 2 of 2 here]
T/C (P388 [2]): 169% | Activity (Mus musculus [3]): -0.1 g | Activity (Mus musculus [4]): -1.3 g | Activity (Mus musculus [5]): -1.4 g | Activity (Mus musculus [6]): Toxic | Activity (Mus musculus [7]): -1.1 g | T/C (P388 [8]): 135% | T/C (P388 [9]): 167% | Activity (Mus musculus [10]): -3 g | T/C (P388 [11]): 198% | T/C (P388 [12]): 173%

CCOC(=O)C(=O)O[C@@H]1C(OC)=C[C@]23CCCN2CCc2cc4c(cc2[C@H]13)OCO4
Activity (P388 [13]): inactive | T/C (P388 [14]): 129% | Activity (Mus musculus [15]): -0.2 g | T/C (P388 [16]): 154% | Activity (Mus musculus [17]): -0.1 g | T/C (P388 [18]): 135% | Activity (Mus musculus [19]): -0.8 g

COC1=C[C@]23CCCN2CCc2cc4c(cc2[C@@H]3[C@@H]1OC(=O)OCC(Cl)(Cl)Cl)OCO4
Activity (P388 [13]): inactive | Activity (Mus musculus [20]): -1 g | Activity (Mus musculus [3]): -1.3 g | Activity (Mus musculus [4]): -0.4 g | Activity (Mus musculus [15]): -2.7 g | T/C (P388 [16]): 138% | Activity (Mus musculus [21]): -0.3 g | Activity (Mus musculus [7]): -0.9 g | T/C (P388 [8]): 140% | T/C (P388 [9]): 155% | T/C (P388 [22]): 170% | T/C (P388 [12]): 160% | T/C (P388 [18]): 128% | T/C (P388 [23]): 172% | Activity (Mus musculus [19]): -0.5 g

COC(=O)C[C@@](O)(CCC(C)C)C(=O)O[C@@H]1C(OC)=C[C@]23CCCN2CCc2cc4c(cc2[C@H]13)OCO4
T/C (P388 [24]): 131% | Activity (Mus musculus [25]): 0.5 g | T/C (P388 [26]): 150% | Activity (Mus musculus [27]): -2.2 g

C/C=C/C=C/C(=O)O[C@@H]1C(OC)=C[C@]23CCCN2CCc2cc4c(cc2[C@H]13)OCO4
Activity (Mus musculus [3]): 0.9 g | Activity (Mus musculus [4]): -1.8 g | Activity (Mus musculus [15]): 0.9 g | T/C (P388 [8]): 125% | T/C (P388 [12]): 150% | T/C (P388 [18]): 130%

COC(=O)/C=C(\C)C(=O)O[C@@H]1C(OC)=C[C@]23CCCN2CCc2cc4c(cc2[C@H]13)OCO4
Activity (P388 [28]): inactive

COC(=O)/C=C/C=C/C(=O)O[C@@H]1C(OC)=C[C@]23CCCN2CCc2cc4c(cc2[C@H]13)OCO4
Activity (P388 [28]): inactive
